Source: ChEMBL document CHEMBL4392833, “Thiazolyl-pyrazole derivatives as potential antimycobacterial agents” (Bioorg Med Chem Lett, 2019)
Converted amounts (≈) assume the structure as drawn.

Columns and labels:
[1] = system: Mycobacterium tuberculosis; experiment: Antitubercular activity against dormant stage of Mycobacterium tuberculosis H37Ra ATCC 25177 assessed as growth inhibition at 30 ug/ml after 12 days by XRMA relative to control; type: functional; conditions: H37Ra ATCC 25177, 288 h
[2] = system: Mycobacterium tuberculosis; experiment: Antitubercular activity against dormant stage of Mycobacterium tuberculosis H37Ra ATCC 25177 infected in human THP1 cells by nitrate reductase assay; type: functional, organism-based; conditions: for MIC90: H37Ra ATCC 25177; for IC50: H37Ra ATCC 25177, THP-1
[3] = Growth inhibition of human THP1 cells; type: cell-based; conditions: THP-1 cells
[4] = (§1) Growth inhibition of human PANC1 cells by MTT assay; type: cell-based, PANC-1; conditions: PANC-1 cells
How it was run: (§2)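 Human cancer cell lines were exposed in vitro to a range of compound concentrations. Viability was read by MTT colorimetric assay, and GI50 and GI90 were derived from the concentration series.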

PANC-1 = experiment: as §1; type: cell-based; conditions: panc-1; how it was run: as §2
THP-1 [5] = experiment: Cytotoxicity against human THP1 cells at 10 ug/ml; type: cell-based
[6] = system: Mycobacterium tuberculosis; experiment: Antitubercular activity against dormant stage of Mycobacterium tuberculosis H37Ra ATCC 25177 by two fold dilution technique; type: functional
How it was run: (§3)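 MIC against dormant-stage bacilli, read out by XTT reduction menadione assay (XRMA), with rifampicin MIC determined the same way as reference.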

[7] = system: Mycobacterium tuberculosis; experiment: Antitubercular activity against dormant stage of Mycobacterium tuberculosis H37Ra ATCC 25177 assessed as growth inhibition at 3 ug/ml after 12 days by XRMA relative to control; type: functional; conditions: H37Ra ATCC 25177, 288 h
A549 = experiment: (§4) Growth inhibition of human A549 cells by MTT assay; type: cell-based; conditions: a549; how it was run: as §2
[8] = as §4; type: cell-based; conditions: A549 cells; how it was run: as §2
[9] = (§5) Growth inhibition of human HeLa cells by MTT assay; type: cell-based; conditions: HeLa cells; how it was run: as §2
HeLa = experiment: as §5; type: cell-based; conditions: hela; how it was run: as §2
[10] = system: Mycobacterium tuberculosis; experiment: Antitubercular activity against dormant stage of Mycobacterium tuberculosis H37Ra ATCC 25177 after 12 days by XRMA; type: functional, organism-based; conditions: H37Ra ATCC 25177, 288 h; how it was run: as §3
THP-1 [11] = experiment: Cytotoxicity against human THP1 cells at 3 ug/ml; type: cell-based
[12] = system: Mycobacterium tuberculosis; experiment: Antitubercular activity against dormant stage of Mycobacterium tuberculosis H37Ra ATCC 25177 assessed as growth inhibition at 10 ug/ml after 12 days by XRMA relative to control; type: functional; conditions: H37Ra ATCC 25177, 288 h
THP-1 [13] = experiment: Cytotoxicity against human THP1 cells at 30 ug/ml; type: cell-based

Structure (SMILES)	inhibition at 30 µg/mL [1] [%]	MIC90 [2]	IC50 [2]	GI50 [3] [µg/mL]	GI50 [4] [µg/mL]	GI90 (PANC-1) [µg/mL]	Activity (THP-1 [5]) [%]	MIC90 [6]	inhibition at 3 µg/mL [7] [%]	GI90 (A549) [µg/mL]	GI50 [8] [µg/mL]	GI50 [9] [µg/mL]	GI90 (HeLa) [µg/mL]	IC50 [10]	Activity (THP-1 [11]) [%]	inhibition at 10 µg/mL [12] [%]	Activity (THP-1 [13]) [%]
Cc1ccc2oc(-c3cn(-c4ccc(F)cc4)nc3-c3sc(C)nc3C)cc(=O)c2c1	92.2	1.23 µM	160 nM	> 30	> 250	> 250	2.34	5.89 µM	47.8	> 250	> 250	> 250	> 250	1070 nM	0.8	88.6	4.94
Cc1nc(C)c(-c2nn(-c3ccc(F)cc3)cc2/C=C/C(=O)c2cc(Cl)cc(Cl)c2O)s1	30.5	> 30 µg/mL	> 30 µg/mL	–	> 250	> 250	17.69	> 30 µg/mL	20.4	> 250	> 250	> 250	> 250	> 30 µg/mL	15.71	26.8	49.76
Cc1nc(C)c(-c2nn(-c3ccc(F)cc3)cc2C2CC(c3cc(Cl)c(C)cc3O)=NN2)s1 (centres undefined)	95.6	8.59 µM	1620 nM	> 30	127 (≈ 264 µM)	> 250	10.66	9.65 µM	38.8	> 250	146 (≈ 302 µM)	> 250	> 250	520 nM	9.1	43.5	17.93
Cc1nc(C)c(-c2nn(-c3ccc(F)cc3)cc2C2CC(c3cc(Cl)ccc3O)=NN2)s1 (centres undefined)	97.2	1.5 µM	360 nM	> 30	> 250	> 250	11.51	2.48 µM	41.6	> 250	> 250	> 250	> 250	60 nM	7.09	79.7	17.04
CO[C@H]1/C=C/O[C@@]2(C)Oc3c(C)c(O)c4c(O)c(c(/C=N/N5CCN(C)CC5)c(O)c4c3C2=O)NC(=O)/C(C)=C\C=C\[C@H](C)[C@H](O)[C@@H](C)[C@@H](O)[C@@H](C)[C@H](OC(C)=O)[C@@H]1C [RIFAMPIN]	–	–	–	–	> 100	> 100	–	0.91 µM	–	> 100	> 100	> 100	> 100	–	–	–	–
Cc1ccc(O)c(C2=NNC(c3cn(-c4ccc(F)cc4)nc3-c3sc(C)nc3C)C2)c1 (centres undefined)	36.7	33.4 µM	11900 nM	–	> 250	> 250	10.7	46.4 µM	24.8	> 250	> 250	> 250	> 250	4310 nM	5.94	39.7	24.05
Cc1nc(C)c(-c2nn(-c3ccc(F)cc3)cc2/C=C/C(=O)c2cc(Cl)ccc2O)s1	3.39	> 30 µg/mL	> 30 µg/mL	–	> 250	> 250	34.74	> 30 µg/mL	2.66	> 250	> 250	> 250	> 250	> 30 µg/mL	16.49	5.49	36.55
Cc1nc(C)c(-c2nn(-c3ccc(F)cc3)cc2/C=C/C(=O)c2cc(Cl)c(C)cc2O)s1	92.7	7.56 µM	1920 nM	–	> 250	> 250	13.26	49.7 µM	3.95	> 250	> 250	34.9 (≈ 74.5 µM)	87.29 (≈ 187 µM)	2440 nM	10.73	16.3	17.45
Cc1nc(C)c(-c2nn(-c3ccc(F)cc3)cc2-c2cc(=O)c3cc(Cl)c(C)cc3o2)s1	93.7	2.94 µM	670 nM	> 30	> 250	> 250	16.62	3.69 µM	53.5	> 250	> 250	16.7 (≈ 35.8 µM)	53.48 (≈ 115 µM)	1670 nM	12.82	23.2	24.65
CC(=O)O[C@H]1C(=O)[C@@]2(C)[C@H]([C@H](OC(=O)c3ccccc3)[C@]3(O)C[C@H](OC(=O)[C@H](O)[C@@H](NC(=O)c4ccccc4)c4ccccc4)C(C)=C1C3(C)C)[C@]1(OC(C)=O)CO[C@@H]1C[C@@H]2O [PACLITAXEL]	–	–	–	–	–	5.715 (≈ 6.69 µM)	–	–	–	0.0706 (≈ 0.0827 µM)	–	–	0.075 (≈ 0.0878 µM)	–	–	–	–
Cc1ccc(O)c(C(=O)/C=C/c2cn(-c3ccc(F)cc3)nc2-c2sc(C)nc2C)c1	96	17.1 µM	2860 nM	–	52.4 (≈ 121 µM)	114.87 (≈ 265 µM)	15.3	32.7 µM	34.7	136.87 (≈ 316 µM)	47.8 (≈ 110 µM)	29.9 (≈ 68.9 µM)	77.32 (≈ 178 µM)	5560 nM	14.14	61.7	24.3
Cc1nc(C)c(-c2nn(-c3ccc(F)cc3)cc2C2CC(c3cc(Br)ccc3O)=NN2)s1 (centres undefined)	88.2	2.95 µM	410 nM	> 30	76.4 (≈ 149 µM)	115.65 (≈ 226 µM)	14.69	5.79 µM	42.5	154.68 (≈ 302 µM)	81.4 (≈ 159 µM)	21.6 (≈ 42.2 µM)	43.11 (≈ 84.1 µM)	310 nM	13.91	75.5	19.51
Cc1nc(C)c(-c2nn(-c3ccc(F)cc3)cc2/C=C/C(=O)c2c(O)cc(C)c(Cl)c2C)s1	10.1	> 30 µg/mL	> 30 µg/mL	–	35.2 (≈ 73.1 µM)	97.41 (≈ 202 µM)	18.42	> 30 µg/mL	3.39	84.31 (≈ 175 µM)	33.5 (≈ 69.4 µM)	59.3 (≈ 123 µM)	128.28 (≈ 266 µM)	> 30000 nM	13.12	9.47	41.43
Cc1nc(C)c(-c2nn(-c3ccc(F)cc3)cc2C2CC(c3c(O)cc(C)c(Cl)c3C)=NN2)s1 (centres undefined)	93.7	1.23 µM	440 nM	> 30	41.6 (≈ 83.9 µM)	77.64 (≈ 157 µM)	15.45	5.04 µM	91	88.98 (≈ 179 µM)	43.4 (≈ 87.4 µM)	25.2 (≈ 50.8 µM)	46.87 (≈ 94.5 µM)	80 nM	9.52	95.4	18.32
Cc1nc(C)c(-c2nn(-c3ccc(F)cc3)cc2/C=C/C(=O)c2cc(Br)ccc2O)s1	27.5	> 30 µg/mL	> 30 µg/mL	–	> 250	> 250	21.42	> 30 µg/mL	23.5	> 250	> 250	4.88 (≈ 9.79 µM)	44.94 (≈ 90.2 µM)	> 30 µg/mL	20.41	9	24.98
